Laboratory results as given in ChEMBL document CHEMBL3611973, “Synthesis and biological evaluation of a novel betulinic acid derivative as an inducer of apoptosis in human colon carcinoma cells (HT-29)” (Eur J Med Chem, 2015).

Tests used:
U-937 = assay: Cytotoxic activity against human U937 cells assessed as cell growth inhibition after 48 hrs by MTT assay; format: functional, cell-based; details: U-937, 48 h
How it was run: (§1)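 Log-phase cells (1.25-2.5×10^4/100 µl; RPMI 1640, HepG2 in high-glucose DMEM, 10% FBS) given compound in DMSO (final <0.1%), 0-50 µM, 48 h, 37 °C, 5% CO2. MTT 4 h, DMSO solubilization, OD 540 nm minus background; viability relative to untreated; IC50 by graphical extrapolation, ≥3 experiments in duplicate.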

HT-29 = assay: Cytotoxic activity against human HT-29 cells assessed as cell growth inhibition after 48 hrs by MTT assay; format: functional, cell-based; details: HT-29, 48 h; how it was run: as §1
Jurkat = assay: Cytotoxic activity against human Jurkat cells assessed as cell growth inhibition after 48 hrs by MTT assay; format: functional, cell-based; how it was run: as §1
MCF7 = assay: Cytotoxic activity against human MCF7 cells assessed as cell growth inhibition after 48 hrs by MTT assay; format: functional, cell-based; details: MCF7, 48 h; how it was run: as §1
HepG2 = assay: Cytotoxic activity against human HepG2 cells assessed as cell growth inhibition after 48 hrs by MTT assay; format: functional, cell-based; details: HepG2, 48 h; how it was run: as §1
PBMC = assay: Cytotoxic activity against human PBMC cells assessed as cell growth inhibition after 48 hrs by MTT assay; format: cell-based; how it was run: as §1

SMILES	IC50 (U-937) [µM]	IC50 (HT-29) [µM]	IC50 (Jurkat) [µM]	IC50 (MCF7) [µM]	IC50 (HepG2) [µM]	IC50 (PBMC) [µM]
C=C(C)[C@@H]1CC[C@]2(C(=O)O)CC[C@]3(C)[C@H](CC[C@@H]4[C@@]5(C)CC[C@H](OC(=O)Cn6cc(CCCC)nn6)C(C)(C)[C@@H]5CC[C@]43C)[C@@H]12	> 50	> 50	> 50	> 50	49.8	–
C=C(C)[C@@H]1CC[C@]2(C(=O)O)CC[C@]3(C)[C@H](CC[C@@H]4[C@@]5(C)CC[C@H](OC(=O)Cn6cc(-c7ccc8[nH]ccc8c7)nn6)C(C)(C)[C@@H]5CC[C@]43C)[C@@H]12	> 50	> 50	> 50	> 50	> 50	–
C=C(C)[C@@H]1CC[C@]2(C(=O)O)CC[C@]3(C)[C@H](CC[C@@H]4[C@@]5(C)CC[C@H](OC(=O)Cn6cc(CO[C@@H]7[C@H]8OC(C)(C)O[C@H]8O[C@@H]7[C@H]7COC(C)(C)O7)nn6)C(C)(C)[C@@H]5CC[C@]43C)[C@@H]12	> 50	> 50	> 50	> 50	> 50	–
C=C(C)[C@@H]1CC[C@]2(C(=O)O)CC[C@]3(C)[C@H](CC[C@@H]4[C@@]5(C)CC[C@H](OC(=O)Cn6cc(-c7ccccc7)nn6)C(C)(C)[C@@H]5CC[C@]43C)[C@@H]12	> 50	> 50	> 50	> 50	> 50	> 50
C=C(C)[C@@H]1CC[C@]2(C(=O)O)CC[C@]3(C)[C@H](CC[C@@H]4[C@@]5(C)CC[C@H](OC(=O)Cn6ccnn6)C(C)(C)[C@@H]5CC[C@]43C)[C@@H]12	> 50	> 50	> 50	> 50	> 50	> 50
C=C(C)[C@@H]1CC[C@]2(C(=O)O)CC[C@]3(C)[C@H](CC[C@@H]4[C@@]5(C)CC[C@H](OC(=O)Cn6cc(-c7c[nH]c(=O)[nH]c7=O)nn6)C(C)(C)[C@@H]5CC[C@]43C)[C@@H]12	> 50	> 50	> 50	> 50	> 50	–
